How the values were obtained:
[1] = molecular target: T1, Cyclooxygenase (Bos taurus, UniProt O62664+O62698); experiment: Inhibition of Prostaglandin G/H synthase in bovine thrombocyte intact cell assay.
T1 sequence (O62664 whole entry): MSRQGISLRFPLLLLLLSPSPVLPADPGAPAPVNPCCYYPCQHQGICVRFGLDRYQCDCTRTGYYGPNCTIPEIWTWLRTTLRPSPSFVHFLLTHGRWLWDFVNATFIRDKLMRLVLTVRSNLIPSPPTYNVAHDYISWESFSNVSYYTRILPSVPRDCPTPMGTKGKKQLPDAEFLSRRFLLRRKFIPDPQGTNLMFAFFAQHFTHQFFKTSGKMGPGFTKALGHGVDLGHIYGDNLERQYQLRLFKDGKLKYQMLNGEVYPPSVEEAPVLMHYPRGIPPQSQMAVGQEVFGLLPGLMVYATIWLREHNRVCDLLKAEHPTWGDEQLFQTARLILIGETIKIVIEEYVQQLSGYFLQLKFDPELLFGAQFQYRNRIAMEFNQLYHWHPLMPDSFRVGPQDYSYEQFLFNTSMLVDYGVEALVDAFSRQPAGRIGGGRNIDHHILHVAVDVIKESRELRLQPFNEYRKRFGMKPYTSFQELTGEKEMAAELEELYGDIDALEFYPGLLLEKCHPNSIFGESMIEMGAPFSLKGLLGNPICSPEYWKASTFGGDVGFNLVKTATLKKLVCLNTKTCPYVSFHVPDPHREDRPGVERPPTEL
T1 sequence (O62698 whole entry): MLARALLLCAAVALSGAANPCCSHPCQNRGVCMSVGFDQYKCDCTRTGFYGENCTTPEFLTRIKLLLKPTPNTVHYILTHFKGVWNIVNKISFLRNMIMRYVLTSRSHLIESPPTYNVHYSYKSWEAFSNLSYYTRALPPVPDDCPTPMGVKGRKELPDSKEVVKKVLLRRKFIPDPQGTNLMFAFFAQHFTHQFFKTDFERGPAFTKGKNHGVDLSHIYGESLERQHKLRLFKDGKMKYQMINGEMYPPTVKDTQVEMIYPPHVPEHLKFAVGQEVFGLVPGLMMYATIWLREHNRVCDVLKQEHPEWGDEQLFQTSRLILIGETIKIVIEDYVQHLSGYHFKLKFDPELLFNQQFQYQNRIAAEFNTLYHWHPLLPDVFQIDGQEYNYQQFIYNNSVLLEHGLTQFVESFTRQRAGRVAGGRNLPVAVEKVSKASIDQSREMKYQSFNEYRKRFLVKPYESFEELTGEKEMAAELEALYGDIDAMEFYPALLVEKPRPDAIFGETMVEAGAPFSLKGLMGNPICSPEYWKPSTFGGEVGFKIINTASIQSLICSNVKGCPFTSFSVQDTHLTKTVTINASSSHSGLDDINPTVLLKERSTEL
Procedure, shortened: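 Intact thrombocytes isolated from fresh bovine blood by ficoll gradient centrifugation. Cells incubated with test compound, then stimulated with Ca-ionophore A 23187. IC50 taken as the average of at least two determinations.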

[2] = molecular target: T2, Arachidonate 5-lipoxygenase (Bos taurus, UniProt Q9BEG3); experiment: Inhibition of 5-lipoxygenase in bovine PMNL cell assay.; type: cell-based
T2 sequence (Q9BEG3 whole entry): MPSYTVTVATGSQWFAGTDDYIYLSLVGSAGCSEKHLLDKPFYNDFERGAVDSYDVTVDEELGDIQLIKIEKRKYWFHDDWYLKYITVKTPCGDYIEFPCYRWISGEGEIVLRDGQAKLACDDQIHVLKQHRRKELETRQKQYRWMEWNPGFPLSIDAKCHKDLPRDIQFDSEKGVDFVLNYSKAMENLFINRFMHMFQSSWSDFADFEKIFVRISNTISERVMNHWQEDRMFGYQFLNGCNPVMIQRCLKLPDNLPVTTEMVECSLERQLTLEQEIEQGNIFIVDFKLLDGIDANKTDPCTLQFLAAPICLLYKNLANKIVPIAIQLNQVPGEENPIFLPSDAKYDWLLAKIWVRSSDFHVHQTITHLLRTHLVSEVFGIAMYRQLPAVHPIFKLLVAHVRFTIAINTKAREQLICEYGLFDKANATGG
Procedure, shortened: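 Intact polymorphonuclear leukocytes isolated from fresh bovine blood by ficoll gradient centrifugation. Cells incubated with test compound, then stimulated with Ca-ionophore A 23187. IC50 taken as the average of at least two determinations.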

[3] = molecular target: T3, Polyunsaturated fatty acid 5-lipoxygenase (Homo sapiens, UniProt P09917); experiment: Inhibition of human 5-lipoxygenase in human cells; type: cell-based
T3 sequence (P09917 whole entry): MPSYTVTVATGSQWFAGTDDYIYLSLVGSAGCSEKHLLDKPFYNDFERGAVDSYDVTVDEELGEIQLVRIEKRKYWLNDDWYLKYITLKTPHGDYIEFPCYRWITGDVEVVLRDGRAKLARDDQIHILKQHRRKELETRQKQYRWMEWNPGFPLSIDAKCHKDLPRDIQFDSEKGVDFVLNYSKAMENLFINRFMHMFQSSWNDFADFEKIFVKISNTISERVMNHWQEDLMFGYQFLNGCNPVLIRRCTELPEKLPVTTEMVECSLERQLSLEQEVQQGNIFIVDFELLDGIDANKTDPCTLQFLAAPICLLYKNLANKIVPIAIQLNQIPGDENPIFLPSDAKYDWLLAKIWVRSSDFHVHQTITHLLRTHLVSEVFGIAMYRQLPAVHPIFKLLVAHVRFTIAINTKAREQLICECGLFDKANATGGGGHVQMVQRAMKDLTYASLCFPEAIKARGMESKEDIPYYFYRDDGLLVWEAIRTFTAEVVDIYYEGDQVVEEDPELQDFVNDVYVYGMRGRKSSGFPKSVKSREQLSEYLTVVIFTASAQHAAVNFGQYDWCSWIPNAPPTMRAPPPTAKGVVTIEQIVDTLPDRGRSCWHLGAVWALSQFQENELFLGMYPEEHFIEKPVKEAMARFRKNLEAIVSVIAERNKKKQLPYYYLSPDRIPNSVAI
Procedure, shortened: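 Intact PMNL isolated by Ficoll gradient centrifugation from fresh human blood; cells incubated with test compound, then stimulated with Ca-ionophore A 23187; 5-LO inhibition expressed as IC50.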

Row | IC50 [1] [µM] | IC50 [2] [µM] | IC50 [3] [µM] | SMILES
1 | 12 | 1.8 | – | CC1(C)Cc2c(-c3ccccc3)c(-c3ccc(Cl)c(Cl)c3Cl)c(CC(=O)O)n2C1
2 | 12 | 4.3 | – | CC1(C)Cc2c(-c3ccccc3)c(-c3cc(Cl)ccc3Cl)c(CC(=O)O)n2C1
3 | 18 | 2.1 | – | CC1(C)Cc2c(-c3ccccc3)c(-c3ccc(Cl)cc3Cl)c(CC(=O)O)n2C1
4 | 1 | 6 | – | CC1(C)Cc2c(-c3ccccc3)c(-c3ccc(N)cc3)c(CC(=O)O)n2C1
5 | 61 | 4.4 | – | CC1(C)Cc2c(-c3ccccc3)c(-c3ccccc3Cl)c(CC(=O)O)n2C1
6 | 3.2 | > 10 | – | CC1(C)Cc2c(-c3ccccc3)c(-c3ccc(F)cc3)c(CC(=O)O)n2C1
7 | 4.5 | 1.7 | – | CC1(C)Cc2c(-c3ccccc3)c(-c3ccc(Cl)c(Cl)c3)c(CC(=O)O)n2C1
8 | 2 | 1.6 | – | O=C(O)Cc1c(-c2ccc(Cl)cc2)c(-c2ccccc2)c2n1CCC2
9 | 1.6 | 7.7 | – | CC1(C)Cc2c(-c3ccccc3)c(-c3ccc(O)cc3)c(CC(=O)O)n2C1
10 | 3.4 | 5.2 | – | CC1(C)Cc2c(-c3ccc(Cl)cc3)c(-c3ccccc3)c(CC(=O)O)n2C1
11 | 0.21 | 0.18 | 0.23 | CC1(C)Cc2c(-c3ccccc3)c(-c3ccc(Cl)cc3)c(CC(=O)O)n2C1 [LICOFELONE]
12 | 2 | 1.6 | – | CC1(C)Cc2c(-c3ccccc3)c(-c3ccc(Oc4ccccc4)cc3)c(CC(=O)O)n2C1
13 | 0.03 | 1.5 | – | CC1(C)Cc2c(-c3ccccc3)c(-c3ccc([N+](=O)[O-])cc3)c(CC(=O)O)n2C1
14 | 0.1 | 4 | – | CC1(C)Cc2c(-c3ccccc3)c(-c3ccccc3)c(CC(=O)O)n2C1
15 | 0.1 | 0.24 | – | COc1ccc(-c2c(-c3ccccc3)c3n(c2CC(=O)O)CC(C)(C)C3)cc1
16 | 3.6 | 1.7 | – | CC1(C)Cc2c(-c3ccccc3)c(-c3cccc(Cl)c3)c(CC(=O)O)n2C1
17 | 0.8 | 10 | – | CC(=O)Nc1ccc(-c2c(-c3ccccc3)c3n(c2CC(=O)O)CC(C)(C)C3)cc1
18 | 20 | 0.18 | – | CC1(C)Cc2c(-c3ccccc3)c(-c3ccc(C(C)(C)C)cc3)c(CC(=O)O)n2C1

From ChEMBL document CHEMBL1127551, “(6,7-Diaryldihydropyrrolizin-5-yl)acetic acids, a novel class of potent dual inhibitors of both cyclooxygenase and 5-lipoxygenase” (J Med Chem, 1994)
